Rows were chosen to be rich in hits. Some 1.4% of all compounds tested hit in one or more screens of this group.
NS3 helicase inh – blocks Hepatitis C virus NS3 helicase unwinding. NS3 helicase DNA unwinding, Cy5 molecular beacon fluorescence. inhibition, % at 10.9 µM. actives 0.56% (n = 290,000);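 active means inhibition above the mean of all tested compounds plus 3 SD, set per campaign, cut at about 35% in these data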;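 further: 0% = DMSO wells and 100% = thioflavine S control wells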
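Measured by: Cy5 fluorescence, 0 and 60 min reads / Assay system: NS3 helicase fragment of HCV / Control set: low DMSO, high thioflavine S at 110 µM / Times: 1 h reaction at 25 °C, ATP-initiated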
ZTA DNA inh – counter-screen for EBNA-1 inhibitors: inhibitors of Epstein-Barr virus ZTA; actives 0.15% (n = 320,000); ZTA-DNA binding, fluorescence polarization; AID 2234; inhibition, % at 11 µM; in the data active means inhibition above about 33%
Target sequence (P03206 whole entry, looked up): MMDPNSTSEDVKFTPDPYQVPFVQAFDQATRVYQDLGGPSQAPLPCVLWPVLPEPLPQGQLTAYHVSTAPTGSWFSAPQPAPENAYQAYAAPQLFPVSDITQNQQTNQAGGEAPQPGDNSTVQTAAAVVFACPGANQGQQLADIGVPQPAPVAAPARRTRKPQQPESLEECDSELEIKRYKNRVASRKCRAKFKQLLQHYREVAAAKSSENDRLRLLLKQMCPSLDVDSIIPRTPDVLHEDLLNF
Fh CTSL1 inh – cathepsin L1 inhibition, PFM18AAP counter-screen; inhibition, % at 5.96 µM; recombinant F. hepatica cathepsin L1, Z-Leu-Arg-MCA fluorescence; actives 0.49% (n = 300,000);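 active means inhibition above the mean of all tested compounds plus 3 SD, set per screening campaign, cut at about 17% in these data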;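 further: 0% = plate median of test compound wells and 100% = 1 µM Z-Phe-Ala-diazomethylketone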
EBNA-1 inhibitor – blocks EBNA-1 binding to DNA; actives 0.34% (n = 300,000); inhibition, % at 14.8 µM; EBNA-1 DNA binding, fluorescence polarization; in the data active means inhibition above about 28%
* marks the source's active call; other numbers are inactive results.

For Cc1ccc(S(=O)(=O)CNC(=O)c2ccccc2)cc1 the results were NS3 helicase inh 2.0, ZTA DNA inh -9.7, Fh CTSL1 inh 35.9* and EBNA-1 inhibitor -6.8.
`Cc1cc(S(=O)(=O)Nc2c(NC3CCCCC3)c3ccccc3oc2=O)ccc1F` gave NS3 helicase inh 4.7, ZTA DNA inh 3.5, Fh CTSL1 inh 3.8 and EBNA-1 inhibitor 15.0.
C#CCOCCOCCOCCNc1nc(N2CCN(C(=O)CCCCCCCCCCNC(=O)[C@H](CCCCN)n3cc(CCO)nn3)CC2)nc(N2CCN(C(=O)CCCCCCCCCCNC(=O)[C@H](CCCCN)n3cc(CCCC(=O)O)nn3)CC2)n1 was read as ZTA DNA inh 18.6, Fh CTSL1 inh -4.4 and EBNA-1 inhibitor 3.5.
O=C(Nc1nnc(-c2ccc3c(c2)CCCC3)o1)c1c(F)cccc1F was read as NS3 helicase inh -0.6, ZTA DNA inh -6.3, Fh CTSL1 inh 2.6 and EBNA-1 inhibitor -3.6.
O=C(CCCN1C(=O)/C(=C\c2cccs2)SC1=S)Nc1cccc(C(=O)O)c1 was read as NS3 helicase inh 7.9, ZTA DNA inh -9.5, Fh CTSL1 inh 4.3 and EBNA-1 inhibitor 3.7.
COc1ccc(CC(=O)NCC2(N3CCCCC3)CCCCC2)cc1 was read as NS3 helicase inh -13.7, ZTA DNA inh -1.8, Fh CTSL1 inh 29.2* and EBNA-1 inhibitor -6.3.
NC(=S)N/N=C/c1c[nH]c2ccccc12 was read as NS3 helicase inh -8.9, ZTA DNA inh 6.2, Fh CTSL1 inh 101.6* and EBNA-1 inhibitor 10.3.
For CCOc1ccccc1NC(=O)C(OC(=O)c1ccc(N(C)C)cc1)c1ccccc1 (centres undefined) the results were NS3 helicase inh -5.8, ZTA DNA inh 7.3, Fh CTSL1 inh -2.1 and EBNA-1 inhibitor -3.2.
`Cc1ccc(OCC(=O)N(Cc2cccc(Cl)c2)C2CCS(=O)(=O)C2)cc1C` (centres undefined) gave NS3 helicase inh -8.8, ZTA DNA inh -17.7, Fh CTSL1 inh -1.8 and EBNA-1 inhibitor -2.4.
`COc1ccc(-c2cc(C(=O)N3CC4(C)CC3CC(C)(C)C4)no2)cc1OC` (centres undefined) gave NS3 helicase inh -5.5, ZTA DNA inh 3.1, Fh CTSL1 inh 17.3* and EBNA-1 inhibitor 0.9.
Screening O=C1c2ccccc2C(=O)c2[nH]c(=O)[nH]c21 returned NS3 helicase inh 4.0, ZTA DNA inh -0.5, Fh CTSL1 inh 31.4* and EBNA-1 inhibitor 4.6.
`CN1CCN(C2=C(Cl)C(=O)N(c3ccc(Cl)c(Cl)c3)C2=O)CC1` gave NS3 helicase inh 6.6, ZTA DNA inh 8.8, Fh CTSL1 inh 40.2* and EBNA-1 inhibitor 13.5.
`Cc1ccc(C)c(NC(=O)CN(C)C(=O)C2CCN(C(=O)Nc3ccccc3)CC2)c1` gave ZTA DNA inh -10.2, Fh CTSL1 inh 17.3* and EBNA-1 inhibitor -2.9.
For O=C1C(Cl)=C(N2CCCC2)C(=O)N1c1ccc(F)cc1 the results were NS3 helicase inh 3.5, ZTA DNA inh 21.9, Fh CTSL1 inh 29.4* and EBNA-1 inhibitor 6.9.
`O=C(/C=C/c1ccco1)NCc1ccccn1` gave NS3 helicase inh 1.7, ZTA DNA inh 8.0, Fh CTSL1 inh 16.7* and EBNA-1 inhibitor 7.0.
CC(C)c1ccc(O)c(NC(=O)c2ncn[nH]2)c1 was read as NS3 helicase inh 10.4, ZTA DNA inh 2.7, Fh CTSL1 inh 16.8* and EBNA-1 inhibitor 5.6.
O=C(/C=C/c1ccc(NC(=O)c2ccccc2-c2ccccc2C(=O)O)cc1)c1ccccc1 was read as NS3 helicase inh 25.6, ZTA DNA inh 40.9*, Fh CTSL1 inh 5.8 and EBNA-1 inhibitor 3.3.
For CC1CN(S(=O)(=O)c2cccc(C(=O)OCCOc3ccccc3)c2)CC(C)O1 (centres undefined) the results were ZTA DNA inh -2.3.
`CCOC(=O)[C@@H]1[C@H]2COc3ccccc3[C@@H]2N2C(=O)N(c3ccc(Cl)cc3)C(=O)[C@]12C` gave NS3 helicase inh -20.4, ZTA DNA inh -17.0, Fh CTSL1 inh -0.4 and EBNA-1 inhibitor -6.9.
O=C(N/N=C/c1ccccn1)c1cc(-c2cccc3ccccc23)n[nH]1 was read as NS3 helicase inh 1.2, ZTA DNA inh 3.2, Fh CTSL1 inh 1.9 and EBNA-1 inhibitor -4.8.
For CCOc1ccccc1OCC(=O)Nc1c(C)n(C)n(-c2ccccc2)c1=O the results were ZTA DNA inh -20.9.
`Cc1nn(-c2ccccc2)c2c1C(c1ccc(O)c(O)c1)N1C(=N2)C(Nc2ccccc2)=Nc2ccccc21` (centres undefined) gave NS3 helicase inh 32.6, ZTA DNA inh 9.2, Fh CTSL1 inh 38.3* and EBNA-1 inhibitor 11.2.
`O=C(O)CSCC(=O)N1N=C2/C(=C/c3ccccc3)CCCC2C1c1ccccc1` (centres undefined) gave NS3 helicase inh -0.5, ZTA DNA inh 8.6, Fh CTSL1 inh 4.9 and EBNA-1 inhibitor 4.6.
`CCc1ccc(N=C2NC(=O)/C(=C/c3cc(Br)c(OCC(=O)O)c(OC)c3)S2)cc1` gave NS3 helicase inh 22.3, ZTA DNA inh 28.9, Fh CTSL1 inh 5.9 and EBNA-1 inhibitor 9.8.
Screening COCCNC(=O)CN1C(=O)COc2ccc(Cl)cc21 returned NS3 helicase inh 14.0, ZTA DNA inh 15.9, Fh CTSL1 inh 17.6* and EBNA-1 inhibitor -1.9.
C=CCSc1ncnc2sc(C)c(C)c12 was read as NS3 helicase inh 11.3, ZTA DNA inh 10.0, Fh CTSL1 inh 1.8 and EBNA-1 inhibitor 3.6.
COc1ccc(CCC(=O)N2CC(C)OC(C)C2)cc1 (centres undefined) was read as NS3 helicase inh -1.6, ZTA DNA inh -19.6, Fh CTSL1 inh -2.8 and EBNA-1 inhibitor 4.7.
`Cc1ccc(S(=O)(=O)N2CCC(C(=O)Nc3ccc(S(=O)(=O)N4CCCC4)cc3)CC2)cc1C` gave ZTA DNA inh -1.6, Fh CTSL1 inh 3.2 and EBNA-1 inhibitor 6.5.
COc1ccc(O)c(/C=N/NC(=O)CCC(=O)Nc2cccc(C)c2)c1 was read as NS3 helicase inh 5.4, ZTA DNA inh 19.4, Fh CTSL1 inh 1.9 and EBNA-1 inhibitor 7.7.
O=C1C(=O)c2ccccc2C(O)=C1c1ccccc1F was read as NS3 helicase inh 3.3, ZTA DNA inh -9.2, Fh CTSL1 inh 0.8 and EBNA-1 inhibitor 11.7.
`CC1CC(C)CN(S(=O)(=O)c2cccc(C(=O)OCCN3CCCC3=O)c2)C1` (centres undefined) gave NS3 helicase inh -0.4, ZTA DNA inh -14.3, Fh CTSL1 inh 17.6* and EBNA-1 inhibitor 1.3.
For Cc1ccc(NC(=O)c2cc(-c3ccccc3O)n[nH]2)cc1Cl the results were NS3 helicase inh -3.5.
`COc1ccc(CC(=O)O/N=C(\N)Cc2ccc([N+](=O)[O-])cc2)cc1` gave NS3 helicase inh 14.9, ZTA DNA inh -0.3, Fh CTSL1 inh -0.8 and EBNA-1 inhibitor 8.1.
`C=CCn1c(O)c(N=NC(=O)CNC(=O)/C=C/c2ccco2)c2ccccc21` gave NS3 helicase inh 10.7, ZTA DNA inh -0.8, Fh CTSL1 inh 4.9 and EBNA-1 inhibitor 8.0.
Cc1ccc(NS(=O)(=O)c2ccc3c(c2)n(C)c(=O)n3C)cc1C was read as NS3 helicase inh 14.2, ZTA DNA inh -5.0, Fh CTSL1 inh 17.7* and EBNA-1 inhibitor 0.9.
For COCCN(C(=O)CCC(=O)Nc1cc(C)on1)C(C(=O)NC1CCCC1)c1ccccc1C (centres undefined) the results were NS3 helicase inh -9.0, ZTA DNA inh 9.8, Fh CTSL1 inh 1.5 and EBNA-1 inhibitor -8.8.

From PubChem BioAssay
